Results from ChEMBL document CHEMBL1275598, “In vitro activity of ceftaroline against community-associated methicillin-resistant, vancomycin-intermediate, vancomycin-resistant, and daptomycin-nonsusceptible Staphylococcus aureus isolates” (2010).
Values after ≈ are worked out from the molar mass of the structure shown.

Assays:
Assay type in all cases: functional
[1] = tested on: Staphylococcus aureus; assay: Antimicrobial activity against vancomycin resistant Staphylococcus aureus VRS-10 expressing SCCmec type 2 element by microdilution method
How it was run: (§1)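 Broth microdilution per CLSI in cation-adjusted Mueller-Hinton broth. Antibiotic powders were reconstituted per CLSI. The MIC was read visually as the lowest drug concentration with no visible growth. S. aureus ATCC 29213 and E. faecalis ATCC 29212 served as control strains. VISA and VRSA isolates came from the NARSA program.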

[2] = tested on: Staphylococcus aureus; assay: Antimicrobial activity against community-acquired methicillin-resistant Staphylococcus aureus by microdilution method
How it was run: (§2)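 MIC by broth microdilution in cation-adjusted Mueller-Hinton broth, following CLSI guidelines; antibiotic powders reconstituted per CLSI. Read visually as the lowest drug concentration well with no visible growth. S. aureus ATCC 29213 and E. faecalis ATCC 29212 served as control strains. CA-MRSA: hospital patients culture-positive within 48 h of admission. DNSSA: patient blood isolates. VISA: obtained from the NARSA program.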

[3] = tested on: Staphylococcus aureus; assay: Antimicrobial activity against community-acquired methicillin-resistant Staphylococcus aureus assessed as susceptible isolates by microdilution method
How it was run: (§3)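 MICs by CLSI broth microdilution in cation-adjusted Mueller-Hinton broth, read visually as the lowest concentration with no visible growth. Percentages of susceptible or resistant isolates assigned using CLSI breakpoints. Isolates: CA-MRSA (n = 92, positive within 48 h of admission) and DNSSA (n = 7, blood).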

[4] = tested on: Staphylococcus aureus; assay: Antimicrobial activity against community-acquired methicillin-resistant Staphylococcus aureus assessed as resistant isolates by microdilution method; how it was run: as §3
[5] = tested on: Staphylococcus aureus; assay: Bactericidal activity against vancomycin-resistant Staphylococcus aureus assessed as antibiotic concentration that reduced the number of viable cells by =>99.9% by colony count method; conditions: Staphylococcus aureus
How it was run: (§4)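 MBC per CLSI following microdilution in cation-adjusted Mueller-Hinton broth. Defined as the concentration giving ≥99.9% reduction in viable cells, judged from colony counts of the growth control well against Pearson rejection-value tables. CA-MRSA isolates were hospital patients' isolates with positive MRSA culture within 48 h of admission.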

[6] = tested on: Staphylococcus aureus; assay: Bactericidal activity against community-acquired methicillin-resistant Staphylococcus aureus assessed as antibiotic concentration that reduced the number of viable cells by =>99.9% by colony count method; conditions: for MBC: Staphylococcus aureus; how it was run: as §4
[7] = tested on: Staphylococcus aureus; assay: Antimicrobial activity against vancomycin-intermediate Staphylococcus aureus by microdilution method; how it was run: as §1
[8] = tested on: Staphylococcus aureus; assay: Antimicrobial activity against vancomycin-intermediate Staphylococcus aureus assessed as susceptible isolates by microdilution method
How it was run: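 CLSI broth microdilution in cation-adjusted Mueller-Hinton broth. MIC is the lowest concentration well with no visible growth, read by eye. Isolates were classed susceptible from CLSI breakpoints. S. aureus ATCC 29213 and E. faecalis ATCC 29212 were used as MIC control strains.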

[9] = tested on: Staphylococcus aureus; assay: Antimicrobial activity against vancomycin-intermediate Staphylococcus aureus assessed as resistant isolates by microdilution method
How it was run: (§5)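 CLSI broth microdilution MICs in cation-adjusted Mueller-Hinton broth, read visually as the lowest concentration with no visible growth. Percent of isolates classed susceptible or resistant was assigned using CLSI breakpoints.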

[10] = tested on: Staphylococcus aureus; assay: Antimicrobial activity against vancomycin-resistant Staphylococcus aureus assessed as resistant isolates by microdilution method; how it was run: as §5
[11] = tested on: Staphylococcus aureus; assay: Bactericidal activity against vancomycin-intermediate Staphylococcus aureus assessed as antibiotic concentration that reduced the number of viable cells by =>99.9% by colony count method; conditions: for MBC: Staphylococcus aureus
How it was run: (§6)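 MBC per CLSI guidelines. It was taken as the antibiotic concentration giving ≥99.9% reduction in viable cells, based on colony counts from the growth control well and rejection values from Pearson's tables.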

[12] = tested on: Staphylococcus aureus; assay: Antimicrobial activity against daptomycin-nonsusceptible Staphylococcus aureus by microdilution method; how it was run: as §2
[13] = tested on: Staphylococcus aureus; assay: Antimicrobial activity against daptomycin-nonsusceptible Staphylococcus aureus assessed as susceptible isolates by microdilution method; how it was run: as §3
[14] = tested on: Staphylococcus aureus; assay: Antimicrobial activity against daptomycin-nonsusceptible Staphylococcus aureus assessed as resistant isolates by microdilution method; how it was run: as §3
[15] = tested on: Staphylococcus aureus; assay: Antimicrobial activity against vancomycin-resistant Staphylococcus aureus by microdilution method; how it was run: as §1
[16] = tested on: Staphylococcus aureus; assay: Antimicrobial activity against vancomycin-resistant Staphylococcus aureus assessed as susceptible isolates by microdilution method; how it was run: as §5
[17] = tested on: Staphylococcus aureus; assay: Bactericidal activity against daptomycin-nonsusceptible Staphylococcus aureus assessed as antibiotic concentration that reduced the number of viable cells by =>99.9% by colony count method; how it was run: as §6
[18] = tested on: Staphylococcus aureus; assay: Antimicrobial activity against vancomycin intermediate Staphylococcus aureus NRS-3 expressing SCCmec type 2 element by microdilution method; how it was run: as §2
[19] = tested on: Staphylococcus aureus; assay: Antimicrobial activity against vancomycin intermediate Staphylococcus aureus NRS-4 expressing SCCmec type 2 element by microdilution method; how it was run: as §2
[20] = tested on: Staphylococcus aureus; assay: Antimicrobial activity against vancomycin intermediate Staphylococcus aureus NRS-17 expressing SCCmec type 2 element by microdilution method; how it was run: as §2
[21] = tested on: Staphylococcus aureus; assay: Antimicrobial activity against vancomycin intermediate Staphylococcus aureus NRS-18 expressing SCCmec type 2 element by microdilution method; how it was run: as §2
[22] = tested on: Staphylococcus aureus; assay: Antimicrobial activity against vancomycin intermediate Staphylococcus aureus NRS-19 expressing SCCmec type 2 element by microdilution method; how it was run: as §2
[23] = tested on: Staphylococcus aureus; assay: Antimicrobial activity against vancomycin intermediate Staphylococcus aureus NRS-22 expressing SCCmec type 2 element by microdilution method; how it was run: as §2
[24] = tested on: Staphylococcus aureus; assay: Antimicrobial activity against vancomycin intermediate Staphylococcus aureus NRS-23 expressing SCCmec type 2 element by microdilution method; how it was run: as §2
[25] = tested on: Staphylococcus aureus; assay: Antimicrobial activity against vancomycin intermediate Staphylococcus aureus NRS-24 expressing SCCmec type 2 element by microdilution method; how it was run: as §2
[26] = tested on: Staphylococcus aureus; assay: Antimicrobial activity against vancomycin intermediate Staphylococcus aureus NRS-26 expressing SCCmec type 2 element by microdilution method; how it was run: as §2
[27] = tested on: Staphylococcus aureus; assay: Antimicrobial activity against vancomycin intermediate Staphylococcus aureus NRS-27 expressing SCCmec type 2 element by microdilution method; how it was run: as §2
[28] = tested on: Staphylococcus aureus; assay: Antimicrobial activity against vancomycin intermediate Staphylococcus aureus NRS-51 expressing SCCmec type 2 element by microdilution method; how it was run: as §2
[29] = tested on: Staphylococcus aureus; assay: Antimicrobial activity against vancomycin intermediate Staphylococcus aureus NRS-68 expressing SCCmec type 2 element by microdilution method; how it was run: as §2
[30] = tested on: Staphylococcus aureus; assay: Antimicrobial activity against vancomycin intermediate Staphylococcus aureus NRS-73 expressing SCCmec type 4d element by microdilution method; how it was run: as §2
[31] = tested on: Staphylococcus aureus; assay: Antimicrobial activity against vancomycin intermediate Staphylococcus aureus NRS-74 expressing SCCmec type 2 element by microdilution method; how it was run: as §2
[32] = tested on: Staphylococcus aureus; assay: Antimicrobial activity against vancomycin intermediate Staphylococcus aureus NRS-76 expressing SCCmec type 2 element by microdilution method; how it was run: as §1
[33] = tested on: Staphylococcus aureus; assay: Antimicrobial activity against vancomycin intermediate Staphylococcus aureus NRS-118 expressing SCCmec type 1 element by microdilution method; how it was run: as §2
[34] = tested on: Staphylococcus aureus; assay: Antimicrobial activity against vancomycin intermediate Staphylococcus aureus NRS-126 expressing SCCmec type 2 element by microdilution method; how it was run: as §2
[35] = tested on: Staphylococcus aureus; assay: Antimicrobial activity against vancomycin intermediate Staphylococcus aureus NRS-402 expressing SCCmec type 2 element by microdilution method; how it was run: as §2
[36] = tested on: Staphylococcus aureus; assay: Antimicrobial activity against vancomycin intermediate Staphylococcus aureus NRS-403 expressing SCCmec type 2 element by microdilution method; how it was run: as §2
[37] = tested on: Staphylococcus aureus; assay: Antimicrobial activity against vancomycin intermediate Staphylococcus aureus NRS-404 expressing SCCmec type 2 element by microdilution method; how it was run: as §2
[38] = tested on: Staphylococcus aureus; assay: Antimicrobial activity against vancomycin resistant Staphylococcus aureus VRS-1 expressing SCCmec type 2 element by microdilution method; how it was run: as §1
[39] = tested on: Staphylococcus aureus; assay: Antimicrobial activity against vancomycin resistant Staphylococcus aureus VRS-2 expressing SCCmec type 2 element by microdilution method; how it was run: as §1
[40] = tested on: Staphylococcus aureus; assay: Antimicrobial activity against vancomycin resistant Staphylococcus aureus VRS-3 expressing SCCmec type 4 element by microdilution method; how it was run: as §1
[41] = tested on: Staphylococcus aureus; assay: Antimicrobial activity against vancomycin resistant Staphylococcus aureus VRS-4 expressing SCCmec type 4 element by microdilution method; how it was run: as §1
[42] = tested on: Staphylococcus aureus; assay: Antimicrobial activity against vancomycin resistant Staphylococcus aureus VRS-5 expressing SCCmec type 2 element by microdilution method; how it was run: as §1
[43] = tested on: Staphylococcus aureus; assay: Antimicrobial activity against vancomycin resistant Staphylococcus aureus VRS-6 expressing SCCmec type 2 element by microdilution method; how it was run: as §1
[44] = tested on: Staphylococcus aureus; assay: Antimicrobial activity against vancomycin resistant Staphylococcus aureus VRS-7 expressing SCCmec element by microdilution method; how it was run: as §1
[45] = tested on: Staphylococcus aureus; assay: Antimicrobial activity against vancomycin resistant Staphylococcus aureus VRS-8 expressing SCCmec element by microdilution method; how it was run: as §1
[46] = tested on: Staphylococcus aureus; assay: Antimicrobial activity against vancomycin resistant Staphylococcus aureus VRS-9 expressing SCCmec type 2 element by microdilution method; how it was run: as §1

CCC[C@@H]1C[C@@H](C(=O)N[C@@H]([C@H]2O[C@H](SC)[C@H](O)[C@@H](O)[C@H]2O)[C@H](C)Cl)N(C)C1 [CLINDAMYCIN]
MIC [1]: > 64 µg/mL | MIC50 [2]: 0.12 µg/mL (≈ 0.282 µM) | MIC90 [2]: > 64 µg/mL | Activity [3]: 64% | Activity [4]: 36% | MBC [5]: > 64 µg/mL | MBC50 [6]: 8 µg/mL (≈ 18.8 µM) | MBC [6]: > 1 µg/mL | MIC50 [7]: > 64 µg/mL | MIC90 [7]: > 64 µg/mL | Activity [8]: 17% | Activity [9]: 83% | Activity [10]: 100% | MBC50 [11]: >64 µg/mL | MBC90 [11]: >64 µg/mL | MBC [11]: > 0.12 µg/mL | MIC50 ([12]; Staphylococcus aureus): > 64 µg/mL | Activity [13]: 14% | Activity [14]: 86% | MIC [15]: > 64 µg/mL | MIC50 [15]: > 64 µg/mL | MIC90 [15]: > 64 µg/mL | Activity [16]: 0% | MBC50 [17]: >64 µg/mL | MIC [18]: > 64 µg/mL | MIC [19]: > 64 µg/mL | MIC [20]: 0.06 µg/mL (≈ 0.141 µM) | MIC [21]: > 64 µg/mL | MIC [22]: > 64 µg/mL | MIC [23]: > 64 µg/mL | MIC [24]: > 64 µg/mL | MIC [25]: > 64 µg/mL | MIC [26]: > 64 µg/mL | MIC [27]: > 64 µg/mL | MIC [28]: > 64 µg/mL | MIC [29]: > 64 µg/mL | MIC [30]: 0.06 µg/mL (≈ 0.141 µM) | MIC [31]: > 64 µg/mL | MIC [32]: 0.06 µg/mL (≈ 0.141 µM) | MIC [33]: > 64 µg/mL | MIC [34]: > 64 µg/mL | MIC [35]: > 64 µg/mL | MIC [36]: > 64 µg/mL | MIC [37]: 0.06 µg/mL (≈ 0.141 µM) | MIC [38]: > 64 µg/mL | MIC [39]: > 64 µg/mL | MIC [40]: > 64 µg/mL | MIC [41]: > 64 µg/mL | MIC [42]: > 64 µg/mL | MIC [43]: > 64 µg/mL | MIC [44]: > 64 µg/mL | MIC [45]: > 64 µg/mL | MIC [46]: > 64 µg/mL

CC(=O)NC[C@H]1CN(c2ccc(N3CCOCC3)c(F)c2)C(=O)O1 [LINEZOLID]
MIC50 [2]: 2 µg/mL (≈ 5.93 µM) | MIC90 [2]: 2 µg/mL (≈ 5.93 µM) | MBC [5]: > 8 µg/mL | MBC [6]: > 4 µg/mL | MIC50 [7]: 2 µg/mL (≈ 5.93 µM) | MIC90 [7]: 2 µg/mL (≈ 5.93 µM) | Activity [8]: 100% | MBC50 [11]: 4 µg/mL (≈ 11.9 µM) | MBC90 [11]: >8 µg/mL | MBC [11]: > 1 µg/mL | MIC [12]: 1 µg/mL (≈ 2.96 µM) | MIC50 ([12]; Staphylococcus aureus): 2 µg/mL (≈ 5.93 µM) | MIC ([12]; Staphylococcus aureus, read-out: MIC): 1.48 µg/mL (≈ 4.39 µM) | Activity [13]: 100% | MIC50 [15]: 2 µg/mL (≈ 5.93 µM) | MIC90 [15]: 2 µg/mL (≈ 5.93 µM) | MBC50 [17]: >8 µg/mL | MIC [20]: 1 µg/mL (≈ 2.96 µM) | MIC [22]: 1 µg/mL (≈ 2.96 µM) | MIC [23]: 1 µg/mL (≈ 2.96 µM) | MIC [26]: 1 µg/mL (≈ 2.96 µM) | MIC [27]: 1 µg/mL (≈ 2.96 µM) | MIC [29]: 1 µg/mL (≈ 2.96 µM) | MIC [30]: 1 µg/mL (≈ 2.96 µM) | MIC [33]: 1 µg/mL (≈ 2.96 µM) | MIC [35]: 0.5 µg/mL (≈ 1.48 µM) | MIC [36]: 1 µg/mL (≈ 2.96 µM) | MIC [44]: 1 µg/mL (≈ 2.96 µM) | MIC [45]: 1 µg/mL (≈ 2.96 µM) | MIC [46]: 1 µg/mL (≈ 2.96 µM)
